For 1 molecule, Ki, EC50 and Ratio EC50 results are on record in ChEMBL document CHEMBL4130626, “α-Arylidene Diacylglycerol-Lactones (DAG-Lactones) as Selective Ras Guanine-Releasing Protein 3 (RasGRP3) Ligands” (J Med Chem, 2018).

Test [1] deals with T1, Protein kinase C epsilon type (Homo sapiens, UniProt Q02156).
T1 sequence (Q02156 whole entry): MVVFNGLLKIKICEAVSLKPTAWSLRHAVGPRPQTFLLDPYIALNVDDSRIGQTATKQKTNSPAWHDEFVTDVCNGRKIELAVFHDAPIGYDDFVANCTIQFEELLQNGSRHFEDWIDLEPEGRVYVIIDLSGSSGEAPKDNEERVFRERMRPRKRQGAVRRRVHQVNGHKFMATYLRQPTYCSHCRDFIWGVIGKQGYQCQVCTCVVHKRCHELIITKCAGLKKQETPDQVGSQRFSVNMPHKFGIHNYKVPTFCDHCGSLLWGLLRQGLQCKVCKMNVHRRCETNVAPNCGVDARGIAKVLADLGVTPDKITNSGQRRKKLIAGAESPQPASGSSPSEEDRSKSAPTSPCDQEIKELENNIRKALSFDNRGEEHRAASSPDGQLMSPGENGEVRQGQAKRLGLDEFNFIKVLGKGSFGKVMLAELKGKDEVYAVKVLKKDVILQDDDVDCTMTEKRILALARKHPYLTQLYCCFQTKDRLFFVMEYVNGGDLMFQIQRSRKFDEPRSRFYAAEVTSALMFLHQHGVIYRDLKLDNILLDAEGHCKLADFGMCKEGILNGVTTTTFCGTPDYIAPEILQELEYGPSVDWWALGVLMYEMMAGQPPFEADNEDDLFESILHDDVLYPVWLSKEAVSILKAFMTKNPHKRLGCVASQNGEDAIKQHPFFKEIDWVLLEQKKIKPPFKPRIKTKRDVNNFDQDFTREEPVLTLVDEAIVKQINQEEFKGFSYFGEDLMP
Briefly: Displacement of [3H]PDBu from full length recombinant human PKCepsilon expressed in baculovirus expression system after 5 mins by scintillation counting. The procedure, abridged:
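Competition of [3H]PDBu binding by polyethylene glycol precipitation, with 100 µg/ml phosphatidylserine and ≤0.003% Triton X-100, 5 min at 37 °C. Proteins: full-length purified human PKCα, PKCε; full-length RasGRP1; MBP-RasGRP3 from E. coli BL21(DE3) induced with 0.3 mM IPTG 6 h at room temperature. Ki mean ± SEM of ≥2 experiments, triplicate points.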
(In general: Loss of bound radioactivity is the signal in a displacement assay; it reports binding, not function.)

The target in test [2] is T2, Ras guanyl-releasing protein 3 (Homo sapiens, UniProt Q8IV61).
T2 sequence (Q8IV61 whole entry): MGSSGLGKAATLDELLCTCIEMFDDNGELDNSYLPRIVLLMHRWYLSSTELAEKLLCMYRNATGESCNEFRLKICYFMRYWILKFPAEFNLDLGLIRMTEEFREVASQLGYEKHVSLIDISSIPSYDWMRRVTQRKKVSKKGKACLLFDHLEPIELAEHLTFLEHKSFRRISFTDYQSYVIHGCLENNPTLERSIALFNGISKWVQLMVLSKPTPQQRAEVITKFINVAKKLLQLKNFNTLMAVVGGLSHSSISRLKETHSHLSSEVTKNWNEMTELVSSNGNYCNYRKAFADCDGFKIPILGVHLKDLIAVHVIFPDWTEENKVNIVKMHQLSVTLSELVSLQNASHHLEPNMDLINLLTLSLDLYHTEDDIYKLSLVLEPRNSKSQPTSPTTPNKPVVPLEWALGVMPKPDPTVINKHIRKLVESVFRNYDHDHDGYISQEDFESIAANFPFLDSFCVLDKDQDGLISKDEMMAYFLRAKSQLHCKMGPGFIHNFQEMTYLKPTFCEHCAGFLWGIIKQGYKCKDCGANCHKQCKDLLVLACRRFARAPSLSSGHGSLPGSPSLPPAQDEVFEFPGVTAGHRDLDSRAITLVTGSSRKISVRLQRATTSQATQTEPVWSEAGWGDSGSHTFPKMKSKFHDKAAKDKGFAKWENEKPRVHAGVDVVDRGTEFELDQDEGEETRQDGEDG
Briefly: Activation of GFP-tagged RasGRP3 (unknown origin) expressed in HEK293 cells after 30 mins by immunoblot method. Format: cell-based. In a few lines: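 HEK293 cells grown in EMEM + 10% FBS, transfected after 48 h with GFP-RasGRP3 (Lipofectamine Plus). Treated 30 min at 37 °C, 5% CO2, with half-log increasing concentrations up to 10 µM, 1000 nM PMA or DMSO. Active Ras pulled down from lysates on Raf1-RBD agarose (60 min, 4 °C), immunoblotted with anti-Pan-Ras. Band intensity normalised to 1000 nM PMA. EC50 is the mean of n = 3.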
A general note: Immunoblotting shows a protein as a band on a membrane.

Test [3] has as its target T2, Ras guanyl-releasing protein 3. The experiment in a line: Activation of GFP-tagged RasGRP3 (unknown origin) expressed in HEK293 cells assessed as ERK1/2 phosphorylation after 30 mins by immunoblot method. Format: cell-based. In a few lines:
(§1)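 Cells expressing GFP-RasGRP1/3 (HEK293 or LNCaP, 48 h after plating, transfected; expression checked by fluorescence 24-48 h later) or Ramos with endogenous RasGRP3 treated with half-log increasing concentrations (max 10 µM), 1000 nM PMA or DMSO, 37 °C, 30 min, 5% CO2. RasGTP by Raf1 RBD bead pulldown and anti-Pan-Ras immunoblot; pERK by western blot. Band intensities normalized to 1000 nM PMA; EC50 from n = 3.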

The target is the same in test [4]. The experiment in a line: Activation of RasGRP3 in human Ramos cells assessed as ERK1/2 phosphorylation after 30 mins by immunoblot method. It is filed as cell-based. The procedure, abridged:
as §1

Test [5] is filed under the species Homo sapiens. The experiment in a line: Selectivity ratio of EC50 for PKCdelta (unknown origin) expressed in HEK293 cells harboring GFP-tagged RasGRP1 to EC50 for GFP-tagged RasGRP1 (unknown origin) expressed in HEK293 cells. It is filed as cell-based.
For test [6], the species on record is Homo sapiens. Briefly: Selectivity ratio of EC50 for PKCdelta (unknown origin) expressed in HEK293 cells harboring GFP-tagged RasGRP3 to EC50 for GFP-tagged RasGRP3 (unknown origin) expressed in HEK293 cells. It is filed as cell-based. The procedure, abridged:
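One EC50 comes from PKCδ S299 phosphorylation on immunoblot, the other from Ras-GTP pulled down on Raf1-RBD. Both signals normalised to 1000 nM PMA. EC50s above 10 µM are extrapolated.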

The species named for test [7] is Homo sapiens. Briefly: Selectivity ratio of EC50 for PKCdelta in human Ramos cells expressing RasGRP3 to EC50 for RasGRP3 in human Ramos cells. It is filed as cell-based.
Test [8] is filed under the species Homo sapiens. Briefly: Selectivity ratio of EC50 for PKCdelta (unknown origin) expressed in HEK293 cells harboring GFP-tagged RasGRP1 to EC50 for GFP-tagged RasGRP1 (unknown origin) expressed in HEK293 cells assessed as ERK1/2 phosphorylation. Format: cell-based.
The species named for test [9] is Homo sapiens. Briefly: Selectivity ratio of EC50 for PKCdelta (unknown origin) expressed in human LNCAP cells harboring GFP-tagged RasGRP1 to EC50 for GFP-tagged RasGRP1 (unknown origin) expressed in human LNCAP cells assessed as ERK1/2 phosphorylation. Format: cell-based.
Test [10] is filed under the species Homo sapiens. The experiment in a line: Selectivity ratio of EC50 for PKCdelta in human Ramos cells expressing RasGRP3 to EC50 for RasGRP3 in human Ramos cells assessed as ERK1/2 phosphorylation. Format: cell-based.

Each structure is given as a SMILES string.

For orientation: Ki means a measure of affinity in units of concentration, obtained from inhibition or displacement. As a reminder, the EC50 is the concentration needed to bring the measured effect to its halfway point. Turning to `Cn1cc(/C=C2\CC(CO)(COC(=O)C(C)(C)C)OC2=O)c2ccccc21` (stereo not given), the Ki in [1] was determined as 0.0789 µM. Also, the concentration for a half-maximal effect (EC50) worked out at 1.83 µM in test [2], 4.66 µM in [3] and 6.09 µM in test [4]. Also, the Ratio EC50 in test [5] is 14.7; in test [6] it was 9.2; in test [7] it was 28.6; in [8], 2.6; in [9], 2.2; in test [10], 4.
